Reference: ChEMBL document CHEMBL4011589, “Discovery of novel furanone derivatives as potent Cdc7 kinase inhibitors” (Eur J Med Chem, 2017)

Columns and labels:
[1] = molecular target: CDC7/DBF4 (Cell division cycle 7-related protein kinase/Activator of S phase kinase) (Homo sapiens, UniProt O00311); assay: Inhibition of recombinant human Cdc7 (1 to 574 residues)/human N-terminal GST-tagged ASK (1 to 674 residues) expressed in baculovirus expression system using FITC-labeled MCM2 peptide as substrate measured after 5 hrs in presence of 5 uM ATP
Procedure, shortened: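 Cdc7 enzymatic assay with 5 µM ATP. IC50 values are the mean of duplicate measurements.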

[2] = Stability in human liver microsomes assessed as compound remaining at 1 uM in presence of NADPH after 30 mins by LC-MS/MS analysis; format: ADME, microsome; conditions: read-out: Stability
Procedure, shortened: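 Human liver microsomes are incubated with compound for 30 min. The read-out is the percentage of parent compound remaining.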

[3] = Stability of the compound under basic condition; format: physicochemical
[4] = molecular target: CDC7/DBF4 (Cell division cycle 7-related protein kinase/Activator of S phase kinase) (Homo sapiens) (UniProt Q9UBU7+O00311); assay: Ratio of IC50 for recombinant human Cdc7 (1 to 574 residues)/human N-terminal GST-tagged ASK (1 to 674 residues) expressed in baculovirus expression system in presence of […] to IC50 for recombinant human Cdc7 (1 to 574 residues)/human N-terminal GST-tagged ASK (1 to 674 residues) expressed in baculovirus expression system in presence of 5 uM ATP
Mus musculus = species on record: Mus musculus; assay: Stability in mouse liver microsomes assessed as compound remaining at 1 uM in presence of NADPH after 30 mins by LC-MS/MS analysis
[5] = Stability of the compound in 50% KOH; format: physicochemical

IC50 [1] | Compound | further results
4.3 nM | CCOC(=O)C1=C(Nc2ccc(F)cc2)O/C(=C\c2c[nH]c3ncccc23)C1=O | remaining at 0.5 h, 1 µM [2]: 52%
> 10000 nM | NC(=O)C1=C(Nc2ccccc2)O/C(=C\c2c[nH]c3ncccc23)C1=O | 
1200 nM | CCOC(=O)C1=C(Nc2ccccc2)O/C(=C\c2ccc(O)c(C)c2)C1=O | 
3.3 to 3.8 nM | CCOC(=O)C1=C(Nc2ccccc2)O/C(=C\c2c[nH]c3ncccc23)C1=O | Stability [3]: Stable; Ratio IC50 [4]: 21; remaining at 0.5 h, 1 µM (Mus musculus): 7.9%; remaining at 0.5 h, 1 µM [2]: 23%; Stability [5]: Unstable
4.9 nM | CCOC(=O)C1=C(Nc2ccc(OC)cc2)O/C(=C\c2c[nH]c3ncccc23)C1=O | remaining at 0.5 h, 1 µM [2]: 33%
> 10000 nM | CCOC(=O)C1=C(Nc2ccccc2)S/C(=C\c2c[nH]c3ncccc23)C1=O | 
890 nM | O=C1C(C(=O)N2CCCCC2)=C(Nc2ccccc2)O/C1=C\c1c[nH]c2ncccc12 | 
9.9 nM | O=C(O)C1=C(Nc2ccccc2)O/C(=C\c2c[nH]c3ncccc23)C1=O | 
1600 nM | CCNC(=O)C1=C(Nc2ccccc2)O/C(=C\c2c[nH]c3ncccc23)C1=O | 
3200 nM | CCOC(=O)C1=C(Nc2ccccc2)O/C(=C\c2ccc3c(c2)OCO3)C1=O | 
44 nM | CCOC(=O)C1=C(Nc2ccccc2)O/C(=C\c2c[nH]c3ncc(Cl)cc23)C1=O | 
